Measured values reported in ChEMBL document CHEMBL2203241, “Natural product-derived antitumor compound phenethyl isothiocyanate inhibits mTORC1 activity via TSC2” (J Nat Prod, 2012).
Calls of active or inactive are those of the source.

Legend:
[1] = system: MEF; test: Inhibition of growth in TSC2-deficient MEF cells after 6 days; type: functional, cell-based; details: Mus musculus, 144 h
Procedure, shortened: (§1)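 Growth assay: p53−/−TSC2−/− and control MEFs plated at 1000 cells/well and treated next day with compound, DMSO or nothing. After 6 days relative cell number read by CellTiter 96 AQueous One, expressed as % of untreated. IC50 from curve fit; mean ± SD of three independent experiments.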

[2] = system: MEF; test: Inhibition of growth in wild type MEF cells after 6 days; type: functional, cell-based; details: Mus musculus, 144 h; procedure, shortened: as §1
[3] = system: MCF7; test: Increase in mTORC2 activity in human MCF7 cells induction of Akt phosphorylation at serine 473 after 4 hrs by immunoblotting analysis; type: cell-based
Procedure, shortened: (§2)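 MCF7 cells given 20 μM compound or DMSO for up to 4 h. Immunoblots for phospho-AKT T308, phospho-AKT S473, total AKT and β-actin. Phospho signals normalised to total AKT; total AKT normalised to β-actin. Mean ± SD of three independent experiments; repeated measures ANOVA with Tukey's test.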

[4] = system: MEF; test: Increase in mTORC2 activity in p53-/-TSC2-/- MEF cells assessed as […] in NDRG1 phosphorylation at threonine 346 after 3 hrs by immunoblotting analysis; type: cell-based; details: Mus musculus
Procedure, shortened: (§3)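 p53−/−TSC2+/+ and p53−/−TSC2−/− MEFs in standard serum-containing medium exposed to compound, DMSO (matched to 20 μM) or nothing for 3 h. Immunoblots probed for phospho-AKT S473, total AKT, phospho-NDRG1 T346 and total NDRG1, with HSC70 as loading control.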

[5] = system: MEF; test: Increase in mTORC2 activity in p53-/-TSC2-/- MEF cells assessed as […] of Akt phosphorylation at serine 473 after 3 hrs by immunoblotting analysis; type: cell-based; details: Mus musculus; procedure, shortened: as §3
[6] = system: MEF; test: Effect on mTORC2 in p53-/-TSC2+/+ MEF cells assessed as as NDRG1 phosphorylation at threonine 346 after 3 hrs by immunoblotting analysis; type: cell-based; details: Mus musculus; procedure, shortened: as §3
[7] = system: MEF; test: Effect on mTORC2 in p53-/-TSC2+/+ MEF cells assessed as Akt phosphorylation at serine 473 after 3 hrs by immunoblotting analysis; type: cell-based; details: Mus musculus; procedure, shortened: as §3
[8] = system: MEF; test: Inhibition of mTORC1 in p53-/-TSC2-/- MEF cells assessed as reduction of p70S6K phosphorylation at threonine 389 after 3 hrs by immunoblotting analysis; type: cell-based; details: Mus musculus
Procedure, shortened: (§4)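 p53−/−TSC2+/+ and p53−/−TSC2−/− MEFs in standard serum-containing medium exposed to a concentration series, DMSO (matched to 20 μM) or nothing for 3 h. Immunoblots for phospho-p70 S6K T389, total p70 S6K and β-actin. Mean ± SD of three independent experiments; ANOVA with Tukey's test within each line, t test between lines.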

[9] = system: MEF; test: Inhibition of mTORC1 in p53-/-TSC2+/+ MEF cells assessed as reduction of p70S6K phosphorylation at threonine 389 after 3 hrs by immunoblotting analysis; type: cell-based; details: Mus musculus; procedure, shortened: as §4
[10] = target: AMP-activated protein kinase, AMPK (Homo sapiens) (UniProt P54646+O43741+P54619+Q9UGJ0+Q9Y478+Q13131+Q9UGI9); test: Induction of AMPK phosphorylation at threonine 172 in human MCF7 cells after 3 hrs by immunoblotting analysis; type: cell-based
[11] = target: Mitogen-activated protein kinase; ERK1/ERK2 (Homo sapiens) (UniProt P27361+P28482); test: Induction of ERK1/2 phosphorylation at threonine 202/tyrosine 204 in human MCF7 cells after 3 hrs by immunoblotting analysis; type: cell-based
Sequence of Mitogen-activated protein kinase; ERK1/ERK2 (Homo sapiens) (P27361 whole entry, looked up): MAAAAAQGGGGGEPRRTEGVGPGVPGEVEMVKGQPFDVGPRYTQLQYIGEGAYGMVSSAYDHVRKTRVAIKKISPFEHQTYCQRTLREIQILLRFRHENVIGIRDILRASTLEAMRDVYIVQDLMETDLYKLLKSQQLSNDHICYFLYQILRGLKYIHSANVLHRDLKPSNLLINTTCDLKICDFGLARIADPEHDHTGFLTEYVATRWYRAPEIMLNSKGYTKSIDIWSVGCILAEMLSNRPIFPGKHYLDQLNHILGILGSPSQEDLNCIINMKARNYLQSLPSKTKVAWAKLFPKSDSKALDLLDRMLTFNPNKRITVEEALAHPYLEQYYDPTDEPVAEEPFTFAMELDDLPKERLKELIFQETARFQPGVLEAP
Sequence of Mitogen-activated protein kinase; ERK1/ERK2 (Homo sapiens) (P28482 whole entry, looked up): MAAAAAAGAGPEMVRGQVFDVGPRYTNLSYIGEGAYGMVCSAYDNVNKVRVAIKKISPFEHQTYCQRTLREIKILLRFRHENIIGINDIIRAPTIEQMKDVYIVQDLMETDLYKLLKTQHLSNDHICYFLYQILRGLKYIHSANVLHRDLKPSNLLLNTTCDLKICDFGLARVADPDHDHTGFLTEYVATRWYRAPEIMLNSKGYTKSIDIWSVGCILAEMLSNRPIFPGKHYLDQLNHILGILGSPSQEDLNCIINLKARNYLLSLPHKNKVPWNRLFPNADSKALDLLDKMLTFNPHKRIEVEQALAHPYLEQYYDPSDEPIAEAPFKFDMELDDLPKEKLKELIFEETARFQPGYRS

[12] = system: MCF7; test: Induction of Akt phosphorylation at threonine 308 in human MCF7 cells after 4 hrs by immunoblotting analysis relative to total Akt; type: cell-based; procedure, shortened: as §2
[13] = system: MCF7; test: Inhibition of Akt phosphorylation at threonine 308 in human MCF7 cells at 20 uM after 4 hrs by immunoblotting analysis; type: cell-based; procedure, shortened: as §2
[14] = system: MEF; test: Inhibition of mTORC1 in PTEN-/- MEF cells assessed as reduction of p70S6K phosphorylation after 3 hrs by immunoblotting analysis; type: cell-based; details: Mus musculus
Procedure, shortened: (§5)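 PTEN+/+ and PTEN−/− MEFs exposed to a concentration series, DMSO or nothing for 3 h. Immunoblots for phospho-p70 S6K T389, total p70 S6K and β-actin.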

[15] = system: MEF; test: Inhibition of mTORC1 in MEF cells assessed as reduction of p70S6K phosphorylation at threonine 389 at 2.5 to 5 uM after 3 hrs by immunoblotting analysis; type: cell-based; details: Mus musculus; procedure, shortened: as §5
[16] = system: MEF; test: Inhibition of mTORC1 in p53-/-TSC+/+ MEF cells assessed as reduction of p70S6K phosphorylation after 3 hrs by immunoblotting analysis; type: cell-based; details: Mus musculus; procedure, shortened: as §4
[17] = system: MEF; test: Inhibition of mTORC1 in PTEN+/+ MEF cells assessed as reduction of p70S6K phosphorylation after 3 hrs by immunoblotting analysis; type: cell-based; details: Mus musculus; procedure, shortened: as §5
[18] = target: T1, mTORC1 (Homo sapiens) (UniProt P42345+Q8N122+Q9BVC4); test: Inhibition of mTORC1 in human MCF7 cells assessed as reduction of p70S6K phosphorylation at 20 uM after 15 mins by immunoblotting analysis; type: cell-based
T1 sequence (Q8N122 whole entry, looked up, other chains not shown): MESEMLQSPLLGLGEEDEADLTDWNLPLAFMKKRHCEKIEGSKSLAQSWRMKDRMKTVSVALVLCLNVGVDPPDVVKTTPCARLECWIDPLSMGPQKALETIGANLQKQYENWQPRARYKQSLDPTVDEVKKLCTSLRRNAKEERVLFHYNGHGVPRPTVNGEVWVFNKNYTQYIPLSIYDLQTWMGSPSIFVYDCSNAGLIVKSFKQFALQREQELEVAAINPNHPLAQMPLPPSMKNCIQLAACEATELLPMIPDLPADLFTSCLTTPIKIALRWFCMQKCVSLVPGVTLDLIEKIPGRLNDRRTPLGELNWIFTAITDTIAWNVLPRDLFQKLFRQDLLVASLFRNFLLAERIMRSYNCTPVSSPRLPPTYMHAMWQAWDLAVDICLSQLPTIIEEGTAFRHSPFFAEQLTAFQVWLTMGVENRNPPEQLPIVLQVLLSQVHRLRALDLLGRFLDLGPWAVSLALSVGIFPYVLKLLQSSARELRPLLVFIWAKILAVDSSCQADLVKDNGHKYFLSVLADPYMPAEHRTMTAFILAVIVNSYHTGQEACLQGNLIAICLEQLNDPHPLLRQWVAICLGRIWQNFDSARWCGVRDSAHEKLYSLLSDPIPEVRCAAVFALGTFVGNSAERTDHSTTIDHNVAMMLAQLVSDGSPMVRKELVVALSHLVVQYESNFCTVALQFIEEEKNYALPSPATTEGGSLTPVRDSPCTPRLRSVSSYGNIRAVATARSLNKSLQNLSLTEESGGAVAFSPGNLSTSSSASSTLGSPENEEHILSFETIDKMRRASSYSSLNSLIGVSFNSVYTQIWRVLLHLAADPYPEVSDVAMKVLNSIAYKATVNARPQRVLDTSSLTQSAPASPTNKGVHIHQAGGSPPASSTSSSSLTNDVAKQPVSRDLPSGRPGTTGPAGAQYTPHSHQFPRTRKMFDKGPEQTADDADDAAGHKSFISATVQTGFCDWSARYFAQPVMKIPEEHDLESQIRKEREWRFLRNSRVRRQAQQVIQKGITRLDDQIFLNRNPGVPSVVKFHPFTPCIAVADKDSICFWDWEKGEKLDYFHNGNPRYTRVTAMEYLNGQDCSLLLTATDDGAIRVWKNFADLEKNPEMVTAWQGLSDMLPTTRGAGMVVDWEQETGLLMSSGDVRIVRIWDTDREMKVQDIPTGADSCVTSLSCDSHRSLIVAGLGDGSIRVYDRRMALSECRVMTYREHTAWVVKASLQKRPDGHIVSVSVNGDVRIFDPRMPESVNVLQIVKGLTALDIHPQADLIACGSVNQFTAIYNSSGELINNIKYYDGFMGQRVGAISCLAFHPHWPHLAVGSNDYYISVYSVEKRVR
T1 sequence (Q9BVC4 whole entry, looked up, other chains not shown): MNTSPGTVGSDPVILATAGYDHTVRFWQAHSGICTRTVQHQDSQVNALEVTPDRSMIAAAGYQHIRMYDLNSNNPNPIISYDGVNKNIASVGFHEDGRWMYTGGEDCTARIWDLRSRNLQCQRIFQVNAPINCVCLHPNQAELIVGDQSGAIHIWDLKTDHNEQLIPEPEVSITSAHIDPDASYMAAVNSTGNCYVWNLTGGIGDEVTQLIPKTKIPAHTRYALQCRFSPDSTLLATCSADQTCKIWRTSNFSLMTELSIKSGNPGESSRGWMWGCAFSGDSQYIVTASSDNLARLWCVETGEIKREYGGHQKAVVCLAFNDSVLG
Procedure, shortened: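 MCF7 cells exposed to 20 μM compound or DMSO over a time course; p70 S6K phosphorylation read by immunoblotting.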

[19] = target: T1, mTORC1 (Homo sapiens); test: Inhibition of mTORC1 in human MCF7 cells assessed as reduction of 4E-BP1 phosphorylation after 3 hrs by immunoblotting analysis; type: cell-based
Procedure, shortened: (§6)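 MCF7 cells exposed to a concentration series, DMSO or nothing for 3 h, then immunoblotted. Repeated measures ANOVA with Tukey's test.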

[20] = target: T1, mTORC1 (Homo sapiens); test: Inhibition of mTORC1 in human MCF7 cells assessed as reduction of p70S6K phosphorylation at threonine 389 after 3 hrs by immunoblotting analysis; type: cell-based; procedure, shortened: as §6
[21] = target: T2, Hypoxia inducible factors; HIF-1-alpha, HIF-2-alpha (Homo sapiens, UniProt Q16665+Q99814); test: Inhibition of Serine/threonine-protein kinase mTOR complex 1-mediated HIF1alpha RNA translation in human MCF7 cells at 20 uM pretreated for 1 hr prior to metabolic labeling by SDS-PAGE analysis; type: cell-based
Procedure, shortened: (§7)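 MCF7 cells held 1 h in DMEM without L-glutamine, cysteine and methionine, with 10% dialysed FCS and 2 mM glutamine. Then pretreated 1 h with compound, cycloheximide 10 μg/mL or DMSO, and labelled 2 h with [35S] amino acids (0.75 MBq/mL) plus CoCl2 100 μM. RIPA lysates immunoprecipitated overnight at 4 °C with anti-HIF1α or isotype IgG; SDS-PAGE, phosphorimaging. Three independent experiments.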

[22] = target: T2, Hypoxia inducible factors; HIF-1-alpha, HIF-2-alpha; test: Inhibition of Serine/threonine-protein kinase mTOR complex 1-mediated HIF1alpha RNA translation in human MCF7 cells pretreated for 1 hr prior to metabolic labeling by SDS-PAGE analysis; type: cell-based; procedure, shortened: as §7
[23] = system: MCF7; test: Inhibition of HIF1alpha RNA translation in human MCF7 cells at 10 ug/mL pretreated for 1 hr prior to metabolic labeling by SDS-PAGE analysis; type: functional, cell-based; procedure, shortened: as §7

S=C=NCCc1ccccc1 [PHENETHYLISOTHIOCYANATE]
active: Activity [3] | Activity [4] | Activity [5] | inhibition [9] | Activity [11] | inhibition [14] | inhibition [15] | inhibition [16] | inhibition [17] | inhibition [18] | inhibition [19] | inhibition [20] | inhibition [21]
3: fold change (FC) [12]
4.7 µM: IC50 [2]
7.5 µM: IC50 [22]
8 µM: IC50 [1]
inactive: Activity [6] | Activity [7] | inhibition [8] | Activity [10] | inhibition [13]

C[C@@H]1C[C@@H]([C@H](O)CC2CC(=O)NC(=O)C2)C(=O)[C@@H](C)C1
active: inhibition [23]
